Source: PMC4351919 (Journal of biological inorganic chemistry : JBIC : a …, 2014)

Tests used:
[1] = Determination of aqueous solubility; assay type: physicochemical; settings: Milli-Q water, room temperature
Method in brief: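 Modified OECD method. Saturated solutions made in Milli-Q water at room temperature with repeated ultrasonication. Undissolved material removed through a 0.45 μm filter. Filtrate diluted in 1 % HNO3, and platinum quantified by ICP-MS (RF 1500 W, 194Pt/195Pt monitored, Re internal isotope, 10 replicates) to calculate solubility.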

[2] = Lipophilicity as chromatographic retention factor log kw; assay type: physicochemical; settings: RP-HPLC, extrapolated to 0 % MeOH
Method in brief: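 RP-HPLC on a C18 column (4.6 × 250 mm, 5 μm) at 25 °C, 1 ml/min, isocratic 0.1 % TFA(aq)/MeOH, UV 210 nm, with uracil for dead time t0. Each compound run in triplicate at ≥3 MeOH compositions; k = (tR − t0)/t0. log kw obtained by linear extrapolation of log k versus %MeOH to 0 % MeOH.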

[3] = Lipophilicity as n-octanol/water partition coefficient; assay type: physicochemical; settings: shake flask
Method in brief: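 Modified OECD shake-flask method. Compound dissolved in water pre-saturated with 1-octanol, and aqueous Pt measured by ICP-MS after dilution in 1 % HNO3. Solution then mixed 1:1 with water-saturated 1-octanol and shaken 1 h. After phase separation, aqueous Pt re-measured; octanol content taken as the loss from the stock to give log Po/w.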

[4] = test system: murine leukemia model L1210; assay: Cytotoxicity assay; assay type: cell-based; settings: read-out: IC50 mean ± SD, L1210; MTT assay, 72 h exposure
Method in brief: (§1)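 Cells (L1210 in RPMI 1640; CT-26 in DMEM/F12; both with 10 % FCS, 37 °C, 5 % CO2) seeded at 2 × 10^3/well and allowed 24 h recovery. 10 mM DMSO stocks serially diluted in medium; final DMSO ≤0.5 %. After 72 h exposure, viability read by MTT (EZ4U). IC50 reported as mean ± SD of at least three independent experiments.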

[5] = test system: murine colon cancer cell model CT-26; assay: Cytotoxicity assay; assay type: cell-based; settings: MTT assay, 72 h exposure; for IC50: read-out: IC50 mean ± SD, CT-26
Method in brief: as §1

[6] = Tissue distribution of platinum after single dose oral administration; assay type: in vivo, Balb/c mice; settings: 2 h after single oral dose 40 mg/kg, mice
[7] = assay type: in vivo, Balb/c mice; settings: CT-26-bearing mice
CH1 = settings: read-out: IC50 (CH1); MTT assay, 96 h exposure; cited from earlier work
SW480 = settings: read-out: IC50 (SW480); MTT assay, 96 h exposure; cited from earlier work
A549 = settings: read-out: IC50 (A549); MTT assay, 96 h exposure; cited from earlier work
[8] = SEC-ICP-MS study in mice serum after single dose oral administration; assay type: in vivo; settings: serum 2 h after single oral dose
Method in brief: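 Balb/c mice dosed orally once at 40 mg/kg (water, 1 % DMSO). Under anesthesia at 2 h, blood taken by heart puncture; serum isolated (3000 rpm, 10 min, twice), stored at −20 °C, then diluted in PBS. SEC on Superdex 200 (10–600 kDa), 100 mmol/l ammonium acetate pH 7.4, 0.7 ml/min, with online ICP-MS Pt trace. References: compounds in PBS, fresh or after 1 and 24 h at 37 °C.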

CT-26 cells = assay: Anticancer activity against CT-26 cells in vivo; set-up: species or system Balb/c mice; settings: CT-26-bearing mice, i.p. days 4, 7, 11, 14; 8.5 mg/kg for 1, 10 mg/kg for 2
Method in brief: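 CT-26 cells (5 × 10^5) injected s.c. into right flank of female Balb/c mice. Test compound given i.p. as freshly prepared aqueous solution on days 4, 7, 11 and 14. Daily distress checks. Tumor size measured regularly by caliper; volume = length × width²/2. Mice sacrificed at day 15, 24 h after last dose.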

[9] = 15 min after oral application, clinical trials; cited from earlier work
[10] = cited from earlier work

| SMILES | Aqueous solubility [1] [µg/mL] | Lipophilicity (log kw) [2] | Lipophilicity (log Po/w) [3] | IC50 [4] [µM] | IC50 [5] [µM] | Percentage of platinum amount found in serum relative to the administered platinum dose [6] | Platinum level in serum [6] | IC50 (CH1) [µM] | IC50 (SW480) [µM] | IC50 (A549) [µM] | further results |
| --- | --- | --- | --- | --- | --- | --- | --- | --- | --- | --- | --- |
| CC[NH][Pt]([Cl])([Cl])([NH]CC)([O]C(=O)CCC(=O)OCC)[O]C(=O)CCC(=O)OCC [Compound 1, (OC-6-33)-dichloridobis((4-ethoxy)-4-oxobutanoato)bis(ethylamine)platinum(IV)] | 1940 ± 20 | 2.87 ± 0.01 | 0.72 ± 0.03 | 1.5 ± 0.4 | 5.7 ± 0.2 | ~ 16 % Pt | ~ 2 μg/ml | 0.061 ± 0.015 | 0.3 ± 0.05 | 1 ± 0.4 | Platinum level in blood pellet [6]: ~ 1 μg/g; Platinum level in kidneys [6]: ~ 4 μg/g; Platinum level in liver [6]: ~ 9 μg/g; Platinum level in lungs [6]: ~ 1 μg/g; Increase of platinum level in tumor at the higher oral dose ([7]; 51.7 vs 34.1 mg/kg p.o., multiple dose): up to 30% |
| [NH2][Pt]1([NH2])([O]C(=O)CCC(=O)NC2CCCC2)([O]C(=O)CCC(=O)NC2CCCC2)[O]C(=O)C2(CCC2)C(=O)[O]1 [Compound 2, (OC-6-33)-diammine(cyclobutane-1,1-dicarboxylato)bis((4-cyclopentylamino)-4-oxobutanoato)platinum(IV)] | 10200 ± 40 | 2.99 ± 0.06 | 0.77 ± 0.06 | > 50 | > 50 | ~ 1.5 % Pt | ~ 0.15 μg/ml | 15 ± 5 | > 500 | > 500 | Platinum accumulation in all organ samples [6]: less than 0.5 μg/g; Free intact platinum(IV) complex in serum [8]: ~ 5%; In vivo anticancer activity (tumor volume), intraperitoneal application (CT-26 cells): inactive; Platinum in liver, kidney and serum after i.p. versus oral administration ([7]; 10 mg/kg i.p. vs 40 mg/kg p.o., multiple dose): tenfold higher; Platinum concentrations in all tissues after oral application ([7]; multiple dose p.o. 40 mg/kg, day 15): < 0.5 µg/g |
| CC(=O)[O][Pt]([NH2])([Cl])([Cl])([NH]C1CCCCC1)[O]C(C)=O [Satraplatin, (OC-6-43)-bis(acetato)amminedichlorido(cyclohexylamine)platinum(IV), reference compound] | 100 ± 10 | 1.49 ± 0.03 | 0.23 ± 0.01 | 2.5 ± 0.2 | 2.9 ± 0.3 | ~ 4 % Pt | – | 0.1 ± 0.02 | 1.5 ± 0.1 | 6.4 ± 0.4 | Fold more active than 1 in CT-26 cells [5]: ~ 2 fold; Times lower platinum concentrations in the investigated tissues than compound 1 [6]: 2-3 times; Presence of intact parent drug in serum [8]: absence of intact satraplatin; Parent drug in patients' plasma ultrafiltrate [9]: no parent drug was detected |
| N.N.O=C([O-])C1(C(=O)[O-])CCC1.[Pt+2] [carboplatin] | – | – | – | – | – | – | – | – | – | – | Injected dose recovered in urine [10]: ~90% |
